STAT1 blocker: reduces IFN-gamma driven STAT1 reporter signal; inhibition, % at 5.5 µM; 200,000 tested, 0.35% active; AID 920; NIH 3T3 STAT1-luciferase reporter, luminescence;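 active = inhibition above a set limit, the mean inhibition across all tested compounds plus 3 SD, cut at about 34% in these data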
STAT3 act: increases IL-6 driven STAT3 reporter signal; U3A cells, IL-6 STAT3-luciferase reporter, luminescence; 100% = signal with IL-6 EC80 alone; activation (% of control), % at 5.6 µM; 190,000 tested, 0.91% active; AID 871;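 active = activation above the screen-wide mean of compound activation plus 3 SD, cut at about 130% in these data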
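Material: STAT3-luciferase reporter U3A cells. Controls: IL-6-treated wells, 100% activation. Read-out: % activation versus median of IL-6-stimulated wells. Probe or stimulus: IL-6 stimulus at 33 ng/mL final. Timing: compound 1 h, then IL-6 6 h at 37 °C. Signal: reporter luminescence signal.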
STAT1 activator: STAT1 signaling activation; 200,000 tested, 2.6% active; activation (% of control), % at 5.5 µM; AID 932; NIH 3T3 STAT1-luciferase reporter, IFN-gamma, luminescence; 100% = IFN-gamma alone, no compound;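 active = activation above the screen-wide mean activation plus 3 SD, cut at about 130% in these data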
NF-kB neuron act: compounds increasing NF-kB expression in human neuronal cells; NF-kB reporter expression; hits give high values; fold change at 12.5 µM; 190,000 tested, 1.6% active; in the data active = fold change above about 3.3
APP 5'UTR act: activates APP 5'UTR luciferase reporter. SH-SY5Y APP 5'UTR luciferase reporter, luminescence; zero percent = DMSO vehicle wells. activation, % at 2 µM. 190,000 tested, 1% active;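 active = activation above a set limit, based on mean plus 3 SD of controls, cut at about 140% in these data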
STAT3 inh: inhibitors of IL-6 induced STAT3 signaling; inhibition, % at 5.5 µM; U3A cells, IL-6 STAT3-luciferase reporter, luminescence; host cell line lacks STAT1; AID 862; 190,000 tested, 0.89% active;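 active = inhibition above the mean inhibition across all screened compounds plus 3 SD, cut at about 44% in these data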
Hits are given with their value; - = inactive; . = no result given. The list is not random: actives were taken first. Their share in the collection is about 4.9%.

SMILES	STAT1 blocker	STAT3 act	STAT1 activator	NF-kB neuron act	APP 5'UTR act	STAT3 inh
Cc1ccc(NC2=C(N3CCOCC3)C(=O)c3ccccc3C2=O)cc1	-	-	-	-	151.2	-
O=C(O/N=C(\c1ccccc1)c1ccncc1)c1ccccc1Cl	-	-	-	-	-	-
Cc1ccc(NC(=O)c2cc(-c3ccccc3)nn2-c2ccccc2)cc1	-	-	-	-	-	-
CCC(C)N1CNc2c(c(=O)[nH]c(=S)n2-c2cccc(C)c2)C1 (configuration not stated)	-	-	-	-	-	-
O=C(Nc1ccc(S(=O)(=O)Nc2ncccn2)cc1)c1ccc(S(=O)(=O)N2CCCC2)cc1	-	-	-	-	-	-
CCC(=O)Nc1nc2ccc3nc(C)sc3c2s1	-	-	149	3.5	-	-
c1cnc(N2CCN(c3cnccn3)CC2)nc1	-	-	-	-	-	-
N#C/C(=C\c1ccc(N2CCOCC2)c([N+](=O)[O-])c1)c1nc2ccccc2[nH]1	-	-	-	-	-	-
Clc1ccc(C2=NNC(=NCC3CCCO3)SC2)cc1 (configuration not stated)	-	-	-	-	-	-
O=C(NCCc1ccccc1)C1CCN(C(=O)c2ccc([N+](=O)[O-])cc2)CC1	-	-	-	-	-	-
Cc1cc(NC(=O)c2noc3c2CCCCC3)no1	-	-	-	-	-	-
Cc1cnc(C(=O)Nc2ccc(N3CCCCC3)cc2)cn1	-	-	135.1	-	141.6	-
Cn1ccnc1SCC(=O)Nc1ccc2ccccc2c1	-	-	140	4.4	-	-
Cc1ccc(S(=O)(=O)Nc2ccc(C(=O)OCC(=O)N(CCC#N)c3ccccc3)cc2)cc1C	-	-	-	-	-	-
O=C([C@H](O)c1ccccc1)N1CCC[C@H]1CO	-	-	-	-	-	-
Fc1ccccc1Cn1nnc(-c2ccc3c(c2)OCO3)n1	-	-	136	5.7	166	-
CCN1C(=O)/C(=C/C=C2/SCCN2C)SC1=S	-	-	152	4.7	-	59
CC(=O)OC(/C(O)=C(\C#N)c1nc2ccccc2[nH]1)c1ccccc1 (configuration not stated)	-	-	-	3.6	-	-
Cc1ccc(Nc2ccccc2)cc1	-	-	-	-	-	-
Cc1nc(NC(=O)c2ccc(Br)s2)sc1C(=O)N(C)C	-	-	138	-	-	-
O=C1NC(c2ccc(Br)cc2)=N/C1=C/c1ccco1	-	-	-	-	140	-
COc1ccc(N/C=C(\C(C)=O)c2ccc(OC)c(OC)c2)cc1OC	-	-	-	-	-	-
COC(=O)C1C(=O)/C(=C/N(C)C)C(=O)CC1(C)C (configuration not stated)	-	-	-	6.15	-	-
COc1ccccc1-n1cnnc1SC(C)C(=O)Nc1cccc([N+](=O)[O-])c1 (configuration not stated)	-	-	-	-	-	-
Cc1ncc(CO)c(/C=N/N=C/c2ccccc2O)c1O	-	-	-	3.57	-	-
SMILES	STAT1 blocker	STAT3 act	STAT1 activator	NF-kB neuron act	APP 5'UTR act	STAT3 inh
CCC(Oc1ccccc1)C(=O)Nc1ccc(-c2nnc(-c3ccco3)o2)cc1 (configuration not stated)	-	-	133	-	-	-
O=C(N/N=C/c1cn(-c2cccs2)nc1-c1ccccc1)c1ccccc1Br	-	-	-	-	-	-
Cc1ccc(-c2nnc(-c3cccc(Br)c3)o2)cc1	-	-	-	3.7	-	-
COc1cc(/C=C/C(=O)O)cc(S(=O)(=O)N(CC(C)C)CC(C)C)c1OC	-	-	-	-	-	-
CC(=O)N1CCc2ccccc2C1CC(=O)O (configuration not stated)	-	-	-	-	-	-
CCOc1ccc(/C=N/n2c(SC)nnc(C(C)(C)C)c2=O)cc1	-	-	-	-	-	-
CCCCN(C)CCCNC(=O)c1cc(=O)[nH]c2ccc(S(=O)(=O)N3CCCCC3C)cc12 (configuration not stated)	-	-	-	-	-	-
N#C/C(=C\N1CCOCC1)c1ccccc1	-	-	-	-	-	-
N/C(=N\OC(=O)c1cccc2ccccc12)c1cccnc1	-	136	-	-	-	-
COc1ccc(C(=O)OCCc2ccc(O)cc2)cc1	-	-	148.5	6.7	-	-
Nc1ccc2nc(N3CCOCC3)sc2c1	-	-	-	-	-	-
Cc1ccc(C)c(OCC(=O)O/N=C(\N)c2ccccn2)c1	-	-	134.8	6.17	-	-
O=C(/C=C/c1cccs1)Nc1nccs1	-	-	134	-	-	-
CCOc1ccc(-c2nnc(-c3ccco3)o2)cc1OCC	-	-	-	-	-	-
Cn1cccc1/C=C1\CC(C(C)(C)C)C/C(=C\c2cccn2C)C1=O (configuration not stated)	-	-	-	-	-	-
COc1cc(/C=N\n2cnnc2)ccc1OCC(=O)Nc1ccc(C)cc1	-	-	-	-	-	-
Cc1cc(C(=O)COC(=O)c2ccncc2)c(C)n1Cc1ccco1	-	-	128.6	-	-	-
CC(C)COC(=O)c1ccc(NC(=O)C2C3CCC(C3)C2C(=O)O)cc1 (configuration not stated)	-	-	143	-	-	-
Cc1cc(/C=C2/NC(=O)N(c3ccccc3)C2=O)c(C)n1C(C)C	-	-	128.8	-	-	-
Cc1nnc(SCC(=O)NC(C)(C)C)n1NCc1c(F)cccc1Cl	-	-	-	.	-	-
C(=N\Nc1nc2ccccc2s1)/c1cccs1	-	-	145.7	7.07	212.2	-
Cc1ccc(/C=C/C(=O)c2ccc(C)cc2)cc1	-	-	-	-	-	-
O=C(Oc1ccc(-c2ccccc2)cc1)N1CCOCC1	-	-	137	-	-	-
CCn1ccnc1CNC(=O)CC1C(=O)NCCN1CC(c1ccccc1)c1ccccc1 (configuration not stated)	-	-	-	-	-	-
CCCCC(=O)NC1(C(F)(F)F)NC(=O)N(Cc2ccccc2)C1=O (configuration not stated)	-	-	-	-	-	-
SMILES	STAT1 blocker	STAT3 act	STAT1 activator	NF-kB neuron act	APP 5'UTR act	STAT3 inh
O=C(COc1ncnc2ccccc12)c1ccc2c(c1)OCCO2	-	-	142	3.8	171	-
C/C(N)=C(/C#N)C(=O)COC(=O)CC12CC3CC(CC(C3)C1)C2	-	-	-	-	-	-
Cc1ccc(/C=N/n2c(-c3cccs3)n[nH]c2=S)cc1	-	-	-	4.1	-	-
Cc1ccnc(NC(=O)Nc2cccc(F)c2)n1	-	-	145	.	150	-
COc1ccccc1Oc1ncnc2c1oc1ccccc12	-	-	-	-	-	-
O=C(O)CCn1nnc(-c2cccs2)n1	-	-	-	-	-	-
O=C(CCl)N=c1sccn1Cc1cccc2ccccc12	92	-	-	-	-	81
CCN(CC)c1ccc(/C=N/NC(=O)c2c[nH]c3ccccc23)cc1	-	-	-	-	-	-
CCn1ccc(C(=O)Nc2ccc(S(=O)(=O)Nc3ccccc3OC)cc2)n1	-	-	-	-	-	-
CC(C)Cn1c(N)c(-c2nc(C(C)C)c(C(=O)c3ccccc3F)s2)c(=O)n(C)c1=O	-	-	-	-	-	-
